In ChEMBL document CHEMBL2401663, “(Biphenyl-4-yl)methylammonium chlorides: potent anticonvulsants that modulate Na+ currents” (J Med Chem, 2013):
The source made the active and inactive calls. No cut-off for these calls is given here.

Key:
[1] = Toxicity in po dosed albino Sprague-Dawley rat assessed as behavioral toxicity after 0.25 to 4 hrs; format: organism-based; conditions: in vivo
Outline: (§1)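 Male albino Sprague-Dawley rats dosed ip or orally, scored for behavioral toxicity (neurological impairment). TD50 is in mg/kg, taken at the time of peak effect.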

[2] = Toxicity in ip dosed albino CF1 mouse after 0.25 to 4 hrs by rotorod test; format: organism-based; conditions: in vivo
[3] = test system: Mus musculus; assay: Anticonvulsant activity against ip dosed albino CF1 mouse after 0.25 to 4 hrs by subcutaneous pentylenetetrazol test; format: functional
[4] = test system: Rattus norvegicus; assay: Anticonvulsant activity against po dosed albino Sprague-Dawley rat after 0.25 to 4 hrs by maximal electroshock seizure test; format: functional
Outline: (§2)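 Male albino Sprague-Dawley rats dosed ip or orally under the NIH Anticonvulsant Screening Program, tested by maximal electroshock seizure.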

[5] = test system: Mus musculus; assay: Anticonvulsant activity against ip dosed albino CF1 mouse after 0.25 to 4 hrs by maximal electroshock seizure test; format: functional
[6] = Toxicity in ip dosed albino Sprague-Dawley rat assessed as behavioral toxicity after 0.25 to 4 hrs; format: organism-based; conditions: in vivo; outline: as §1
[7] = test system: Rattus norvegicus; assay: Anticonvulsant activity against ip dosed albino Sprague-Dawley rat after 0.25 to 4 hrs by maximal electroshock seizure test; format: functional; outline: as §2
[8] = test system: Mus musculus; assay: Anticonvulsant activity against ip dosed albino CF1 mouse after 1 to 4 hrs by 6 Hz psychomotor seizure test; format: functional
[9] = test system: Mus musculus; assay: Anticonvulsant activity against ip dosed albino CF1 mouse after 2 hrs by subcutaneous pentylenetetrazol test; format: functional; conditions: albino CF1, 2 h
[10] = test system: Mus musculus; assay: Anticonvulsant activity against ip dosed albino CF1 mouse after 1 hr by 6 Hz psychomotor seizure test; format: functional
[11] = test system: Rattus norvegicus; assay: Anticonvulsant activity against ip dosed albino Sprague-Dawley rat after […] by maximal electroshock seizure test; format: functional
[12] = Inhibition of Na+ channel in mouse CAD cells assessed as slow inactivation by whole cell voltage clamp technique; format: cell-based
Outline: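 CAD cells (Ham's F12/EMEM, 8% FBS, 37 °C, 5% CO2) by whole-cell voltage clamp at room temperature. Na+ channel slow inactivation measured at −50 mV; IC50 is the concentration at which half of the channels reach a slow-inactivated state.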

[13] = test system: Mus musculus; assay: Toxicity in ip dosed albino CF1 mouse after 6 hrs by rotorod test; format: organism-based; conditions: in vivo
[14] = test system: CAD; assay: Inhibition of Na+ channel in mouse CAD cells assessed as hyperpolarizing shift at 1 uM by whole cell voltage clamp technique (reference value: -71.6 +/- 0.6 mV); format: cell-based
Outline: (§3)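 Steady-state fast inactivation in CAD cells by whole-cell voltage clamp at room temperature. Cells held at −80 mV, given 500-ms prepulses from −120 to −10 mV in 10-mV steps, then a 20-ms step to 0 mV. Curves fitted with a single Boltzmann; V1/2 shift compared with 0.1% DMSO by ANOVA and Dunnett's test. Mean ± SEM.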

[15] = test system: Rattus norvegicus; assay: Toxicity in ip dosed albino Sprague-Dawley rat assessed as behavioral toxicity after 2 hrs; format: organism-based; conditions: in vivo; outline: as §1
[16] = organism: Rattus norvegicus; assay: Protective index, ratio of TD50 for albino Sprague-Dawley rat to ED50 for albino Sprague-Dawley rat; format: functional
Outline: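 Protective index is TD50/ED50, both from orally dosed male Sprague-Dawley rats. TD50 is for behavioral toxicity and ED50 is for maximal electroshock seizure.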

[17] = test system: CAD; assay: Inhibition of Na+ channel in mouse CAD cells assessed as hyperpolarizing shift at 30 uM by whole cell voltage clamp technique (reference value: -71.6 +/- 0.6 mV); format: cell-based; outline: as §3
[18] = test system: Mus musculus; assay: Anticonvulsant activity against ip dosed albino CF1 mouse after 4 hrs by subcutaneous pentylenetetrazol test; format: functional; conditions: albino CF1, 4 h
[19] = organism: Rattus norvegicus; assay: Inhibition of Na+ channel in rat embryonic cortical neurons assessed as steady state activation at 20 uM by whole cell voltage clamp technique relative to control
Outline: (§4)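 Embryonic day 19 rat cortical neurons by whole-cell voltage clamp at room temperature, with protocols mostly as for CAD cells. 20 μM compared with 0.1% DMSO. Activation from 15-ms pulses, −70 to +80 mV; conductance G = I/(Vm − Vrev); Boltzmann fits giving V1/2 and k. Mean ± SEM; ANOVA with post-hoc test.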

[20] = test system: Rattus norvegicus; assay: Anticonvulsant activity against po dosed albino Sprague-Dawley rat after 2 hrs by maximal electroshock seizure test; format: functional; outline: as §2
[21] = test system: Rattus norvegicus; assay: Anticonvulsant activity against ip dosed albino Sprague-Dawley rat after 2 hrs by maximal electroshock seizure test; format: functional; outline: as §2
[22] = test system: CAD; assay: Inhibition of Na+ channel in mouse CAD cells assessed as frequency-dependent inactivation at 10 uM by whole cell voltage clamp technique relative to control; format: cell-based
Outline: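 Frequency (use)-dependent inhibition of Na+ currents in CAD cells by whole-cell voltage clamp at room temperature. Current trend and amplitude at 10 μM compared with control.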

[23] = test system: Mus musculus; assay: Anticonvulsant activity against ip dosed albino CF1 mouse after 0.5 hrs by maximal electroshock seizure test; format: functional
[24] = organism: Rattus norvegicus; assay: Inhibition of Na+ channel in rat embryonic cortical neurons assessed as slow inactivation at 20 uM by whole cell voltage clamp technique; outline: as §4
[25] = organism: Rattus norvegicus; assay: Inhibition of Na+ channel in rat embryonic cortical neurons assessed as frequency-dependent inactivation at 20 uM by whole cell voltage clamp technique relative to control
[26] = organism: Rattus norvegicus; assay: Inhibition of Na+ channel in rat embryonic cortical neurons assessed as fast inactivation at 20 uM by whole cell voltage clamp technique (reference value: -53.9 +/- 1.2 mV); outline: as §4
[27] = test system: CAD; assay: Inhibition of Na+ channel in mouse CAD cells assessed as fast inactivation by whole cell voltage clamp technique; format: cell-based; outline: as §3
[28] = test system: Mus musculus; assay: Anticonvulsant activity against ip dosed albino CF1 mouse after 0.25 to 1 hr by 6 Hz psychomotor seizure test; format: functional
[29] = test system: Rattus norvegicus; assay: Anticonvulsant activity against ip dosed albino Sprague-Dawley rat after 0.25 to 2 hrs by maximal electroshock seizure test; format: functional; outline: as §2
[30] = test system: Mus musculus; assay: Toxicity in ip dosed albino CF1 mouse after […] by rotorod test; format: organism-based; conditions: in vivo
[31] = test system: Mus musculus; assay: Anticonvulsant activity against ip dosed albino CF1 mouse after […] by subcutaneous pentylenetetrazol test; format: functional
[32] = test system: Mus musculus; assay: Anticonvulsant activity against ip dosed albino CF1 mouse after […] by maximal electroshock seizure test; format: functional
[33] = test system: Mus musculus; assay: Anticonvulsant activity against ip dosed albino CF1 mouse after 0.5 to 2 hrs by maximal electroshock seizure test; format: functional
[34] = test system: Mus musculus; assay: Anticonvulsant activity against ip dosed albino CF1 mouse after 2 hrs by 6 Hz psychomotor seizure test; format: functional
[35] = test system: Mus musculus; assay: Anticonvulsant activity against ip dosed albino CF1 mouse after 0.5 to 2 hrs by 6 Hz psychomotor seizure test; format: functional
[36] = test system: Mus musculus; assay: Toxicity in ip dosed albino CF1 mouse after 0.5 to 2 hrs by rotorod test; format: organism-based; conditions: in vivo
[37] = test system: Mus musculus; assay: Anticonvulsant activity against ip dosed albino CF1 mouse after 1 hr by maximal electroshock seizure test; format: functional
[38] = test system: Rattus norvegicus; assay: Anticonvulsant activity against po dosed albino Sprague-Dawley rat after 5 hrs by maximal electroshock seizure test; format: functional
Outline: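 Male albino Sprague-Dawley rats given compound orally under the NIH Anticonvulsant Screening Program, then challenged by maximal electroshock.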

SMILES: Cl.NCc1ccc(-c2ccc(Cl)cc2)cc1
- TD50 [1]: > 30 mg/kg
- TD50 [2]: > 50 mg/kg
- ED50 [3]: > 50 mg/kg
- ED50 [4]: > 30 mg/kg
- ED50 [5]: > 50 mg/kg
- TD50 [6]: > 30 mg/kg
- ED50 [7]: > 30 mg/kg
- ED50 [8]: < 100 mg/kg

SMILES: Cl.NCc1ccc(-c2cccc(F)c2)cc1
- TD50 [1]: > 30 mg/kg
- TD50 [2]: > 100 mg/kg
- ED50 [9]: 50 mg/kg
- ED50 [10]: 50 mg/kg
- ED50 [11]: 65 mg/kg
- ED50 [4]: > 30 mg/kg
- ED50 [5]: > 50 mg/kg
- TD50 [6]: > 65 mg/kg

SMILES: Cl.NCc1ccc(-c2cccc(OC(F)(F)F)c2)cc1
- TD50 [1]: > 500 mg/kg
- IC50 [12]: 2700 nM
- TD50 [13]: 81 mg/kg
- ED50 [10]: 43 mg/kg
- V1/2 [14]: 11.2 mV
- TD50 [15]: 72 mg/kg
- Ratio TD50/ED50 [16]: >57
- V1/2 [17]: 26.5 mV
- ED50 [18]: 81 mg/kg
- inhibition [19]: inactive
- ED50 [20]: 8.7 mg/kg
- ED50 [21]: 16 mg/kg
- inhibition [22]: inactive
- ED50 [23]: 25 mg/kg
- inhibition [24]: Active
- inhibition [25]: inactive
- V1/2 [26]: -69.6 mV
- inhibition [27]: inactive

SMILES: Cl.NCc1ccc(-c2ccccc2OC(F)(F)F)cc1
- TD50 [1]: > 30 mg/kg
- ED50 [28]: < 50 mg/kg
- ED50 [29]: < 30 mg/kg
- ED50 [4]: > 30 mg/kg
- TD50 [30]: 72 mg/kg
- TD50 [6]: > 30 mg/kg
- ED50 [31]: > 120 mg/kg
- ED50 [32]: 40 mg/kg

SMILES: Cl.NCc1ccc(-c2ccc(OC(F)(F)F)cc2)cc1
- ED50 [33]: 50 mg/kg
- TD50 [1]: > 30 mg/kg
- TD50 [2]: > 50 mg/kg
- ED50 [3]: > 50 mg/kg
- ED50 [34]: < 100 mg/kg
- ED50 [4]: > 30 mg/kg
- TD50 [6]: > 30 mg/kg
- ED50 [7]: > 30 mg/kg

SMILES: COC(=O)c1cccc(-c2ccc(CN)cc2)c1.Cl
- TD50 [1]: > 30 mg/kg
- ED50 [35]: > 300 mg/kg
- TD50 [36]: 100 mg/kg
- ED50 [23]: 100 mg/kg
- ED50 [4]: > 30 mg/kg
- TD50 [6]: > 30 mg/kg
- ED50 [7]: > 30 mg/kg

SMILES: CCC1(c2ccccc2)C(=O)NC(=O)NC1=O [PHENOBARBITAL]
- ED50 [37]: 22 mg/kg
- ED50 [38]: 9.1 mg/kg

SMILES: CCCC(CCC)C(=O)O [VALPROIC ACID]
- ED50 [32]: 270 mg/kg
